From ChEMBL document CHEMBL5335771, “Thioxanthenone-based derivatives as multitarget therapeutic leads for Alzheimer's disease” (Eur J Med Chem, 2023)
Activity calls are given as the source filed them. The rule behind the calls is not given here.

Experiments:
[1] = Cytotoxicity against mouse brain Primary embryonic cortical cell assessed as cell death at 2.5 uM incubated for 6 hrs by propidium iodide dye based spectrofluorometric analysis relative to control; format: toxicity
Outline: (§1)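 Primary cortical cultures from E16.5 mouse embryo brains, trypsinized, plated on poly-D-lysine, grown in Neurobasal with glutamine, glucose, 5% horse serum and B27; compounds added at 4 DIV. Propidium iodide 30 μM; baseline F1 read 1 h after PI; ex 530/em 645 nm. Fmax after digitonin permeabilization. % death = 100×(Fn−F1)/(Fmax−F1); mean of three independent experiments.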

[2] = Cytotoxicity against mouse brain Primary embryonic cortical cell assessed as cell death at 10 uM incubated for 72 hrs by propidium iodide dye based spectrofluorometric analysis relative to control; format: toxicity; outline: as §1
[3] = Cytotoxicity against mouse brain Primary embryonic cortical cell assessed as cell death at 5 uM incubated for 3 hrs by propidium iodide dye based spectrofluorometric analysis relative to control; format: toxicity; outline: as §1
[4] = target: Cholinesterase (Equus caballus, UniProt P81908); experiment: Inhibition of equine serum BChE using butyrylthiocholine iodide as substrate preincubated for 20 mins followed by substrate addition by DTNB reagent based Ellman's method; format: cell-free
[5] = Cytotoxicity against mouse brain Primary embryonic cortical cell assessed as cell death at 5 uM incubated for 1 hr by propidium iodide dye based spectrofluorometric analysis relative to control; format: toxicity; outline: as §1
[6] = Cytotoxicity against mouse brain Primary embryonic cortical cell assessed as cell death at 5 uM incubated for 2 hrs by propidium iodide dye based spectrofluorometric analysis relative to control; format: toxicity; outline: as §1
[7] = Cytotoxicity against mouse brain Primary embryonic cortical cell assessed as cell death at 30 uM incubated for 1 hr by propidium iodide dye based spectrofluorometric analysis relative to control; format: toxicity; outline: as §1
[8] = Cytotoxicity against mouse brain Primary embryonic cortical cell assessed as cell death at 5 uM incubated for 5 hrs by propidium iodide dye based spectrofluorometric analysis relative to control; format: toxicity; outline: as §1
[9] = Cytotoxicity against mouse brain Primary embryonic cortical cell assessed as cell death at 10 uM incubated for 24 hrs by propidium iodide dye based spectrofluorometric analysis relative to control; format: toxicity; outline: as §1
[10] = Cytotoxicity against mouse brain Primary embryonic cortical cell assessed as cell death at 30 uM incubated for 6 hrs by propidium iodide dye based spectrofluorometric analysis relative to control; format: toxicity; outline: as §1
[11] = Cytotoxicity against mouse brain Primary embryonic cortical cell assessed as cell death at 2.5 uM incubated for 4 hrs by propidium iodide dye based spectrofluorometric analysis relative to control; format: toxicity; outline: as §1
[12] = Cytotoxicity against mouse brain Primary embryonic cortical cell assessed as cell death at 10 uM incubated for 5 hrs by propidium iodide dye based spectrofluorometric analysis relative to control; format: toxicity; outline: as §1
[13] = Cytotoxicity against mouse brain Primary embryonic cortical cell assessed as cell death at 10 uM incubated for 48 hrs by propidium iodide dye based spectrofluorometric analysis relative to control; format: toxicity; outline: as §1
[14] = Cytotoxicity against mouse brain Primary embryonic cortical cell assessed as cell death at 10 uM incubated for 6 hrs by propidium iodide dye based spectrofluorometric analysis relative to control; format: toxicity; outline: as §1
[15] = tested on: SH-SY5Y; experiment: Neuroprotective activity against okadaic acid-induced cytotoxicity in human SH-SY5Y cells assessed as increase in cell viability at 0.1 to 10 uM incubated for 24 hrs by MTT assay; format: functional, cell-based; settings: dose 0.1-10 µM
Outline: (§2)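 SH-SY5Y cells grown in DMEM with 10% FBS and plated at 4.5×10^4 cells/well. Incubated 24 h at 37 °C, 5% CO2 with compound (0.1–50 μM) plus okadaic acid 100 nM. Viability by MTT, expressed as % of untreated cells; estradiol and PD38 as positive controls. Mean ± SD of three independent experiments; ANOVA with Dunnett's test.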

[16] = Cytotoxicity against mouse brain Primary embryonic cortical cell assessed as cell death at 10 uM incubated for 4 hrs by propidium iodide dye based spectrofluorometric analysis relative to control; format: toxicity; outline: as §1
[17] = Cytotoxicity against mouse brain Primary embryonic cortical cell assessed as cell death at 30 uM incubated for 3 hrs by propidium iodide dye based spectrofluorometric analysis relative to control; format: toxicity; outline: as §1
[18] = Cytotoxicity against mouse brain Primary embryonic cortical cell assessed as cell death at 10 uM incubated for 1 hr by propidium iodide dye based spectrofluorometric analysis relative to control; format: toxicity; outline: as §1
[19] = target: Cholinesterase (Homo sapiens, UniProt P06276); experiment: Inhibition of human recombinant BChE using acetylthiocholine iodide as substrate at 10 uM preincubated for 20 mins followed by substrate addition by DTNB reagent based Ellman's method relative to control
Outline: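 Human BChE activity was read by the Ellman spectrophotometric method. Results are % inhibition at a single 10 μM inhibitor concentration. Values are means of three independent experiments.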

[20] = Cytotoxicity against mouse brain Primary embryonic cortical cell assessed as cell death at 30 uM incubated for 48 hrs by propidium iodide dye based spectrofluorometric analysis relative to control; format: toxicity; outline: as §1
[21] = Cytotoxicity against mouse brain Primary embryonic cortical cell assessed as cell death at 2.5 uM incubated for 5 hrs by propidium iodide dye based spectrofluorometric analysis relative to control; format: toxicity; outline: as §1
[22] = target: Acetylcholinesterase (Electrophorus electricus, UniProt O42275); experiment: Inhibition of electric eel AChE using acetylthiocholine iodide as substrate preincubated for 20 mins followed by substrate addition by DTNB reagent based Ellman's method
[23] = Cytotoxicity against mouse brain Primary embryonic cortical cell assessed as cell death at 2.5 uM incubated for 1 hr by propidium iodide dye based spectrofluorometric analysis relative to control; format: toxicity; outline: as §1
[24] = tested on: SH-SY5Y; experiment: Neuroprotective activity against okadaic acid-induced cytotoxicity in human SH-SY5Y cells assessed as increase in cell viability at 50 uM incubated for 24 hrs by MTT assay; format: functional, cell-based; outline: as §2
[25] = target: Microtubule-associated protein tau (Homo sapiens, UniProt P10636); experiment: Inhibition of tau (unknown origin) aggregation expressed in Escherichia coli BL21 (DE3)
Outline: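 E. coli BL21(DE3) carrying pTARA (T7 RNA polymerase under PBAD) and pRKT42 (four-repeat tau) grown at 37 °C in M9 with 0.5% glucose, antibiotics and 250 μM ThS to OD600 0.6. […] ThS fluorescence ex 430/em 485 nm, normalized to tau-expressing cells (100%) and non-expressing cells (0%); OD600 checked for growth.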

[26] = Cytotoxicity against mouse brain Primary embryonic cortical cell assessed as cell death at 5 uM incubated for 4 hrs by propidium iodide dye based spectrofluorometric analysis relative to control; format: toxicity; outline: as §1
[27] = target: Acetylcholinesterase (Homo sapiens, UniProt P22303); experiment: Inhibition of human recombinant AChE using acetylthiocholine iodide as substrate preincubated for 20 mins followed by substrate addition by DTNB reagent based Ellman's method
[28] = Cytotoxicity against mouse brain Primary embryonic cortical cell assessed as cell death at 5 uM incubated for 72 hrs by propidium iodide dye based spectrofluorometric analysis relative to control; format: toxicity; outline: as §1
[29] = Cytotoxicity against mouse brain Primary embryonic cortical cell assessed as cell death at 30 uM incubated for 2 hrs by propidium iodide dye based spectrofluorometric analysis relative to control; format: toxicity; outline: as §1
[30] = Cytotoxicity against mouse brain Primary embryonic cortical cell assessed as cell death at 30 uM incubated for 24 hrs by propidium iodide dye based spectrofluorometric analysis relative to control; format: toxicity; outline: as §1
[31] = Cytotoxicity against mouse brain Primary embryonic cortical cell assessed as cell death at 30 uM incubated for 72 hrs by propidium iodide dye based spectrofluorometric analysis relative to control; format: toxicity; outline: as §1
[32] = Cytotoxicity against mouse brain Primary embryonic cortical cell assessed as cell death at 2.5 uM incubated for 48 hrs by propidium iodide dye based spectrofluorometric analysis relative to control; format: toxicity; outline: as §1

Sequence of Cholinesterase (Equus caballus, UniProt P81908) (P81908 whole entry): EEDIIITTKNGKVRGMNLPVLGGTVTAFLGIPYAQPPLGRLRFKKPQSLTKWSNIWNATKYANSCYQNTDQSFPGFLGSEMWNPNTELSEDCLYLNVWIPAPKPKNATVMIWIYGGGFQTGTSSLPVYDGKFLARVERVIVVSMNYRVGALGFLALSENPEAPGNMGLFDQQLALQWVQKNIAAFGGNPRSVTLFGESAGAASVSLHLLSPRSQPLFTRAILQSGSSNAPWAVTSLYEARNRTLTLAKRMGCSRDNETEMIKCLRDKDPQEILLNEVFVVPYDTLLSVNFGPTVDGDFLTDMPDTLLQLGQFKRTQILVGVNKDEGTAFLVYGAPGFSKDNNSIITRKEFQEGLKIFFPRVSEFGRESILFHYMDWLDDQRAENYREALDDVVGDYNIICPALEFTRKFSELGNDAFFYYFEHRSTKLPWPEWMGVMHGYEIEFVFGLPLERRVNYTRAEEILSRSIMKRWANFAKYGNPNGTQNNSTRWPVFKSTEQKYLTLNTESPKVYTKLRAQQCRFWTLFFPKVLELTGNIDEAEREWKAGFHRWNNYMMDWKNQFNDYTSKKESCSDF
Sequence of Cholinesterase (Homo sapiens, UniProt P06276) (P06276 whole entry): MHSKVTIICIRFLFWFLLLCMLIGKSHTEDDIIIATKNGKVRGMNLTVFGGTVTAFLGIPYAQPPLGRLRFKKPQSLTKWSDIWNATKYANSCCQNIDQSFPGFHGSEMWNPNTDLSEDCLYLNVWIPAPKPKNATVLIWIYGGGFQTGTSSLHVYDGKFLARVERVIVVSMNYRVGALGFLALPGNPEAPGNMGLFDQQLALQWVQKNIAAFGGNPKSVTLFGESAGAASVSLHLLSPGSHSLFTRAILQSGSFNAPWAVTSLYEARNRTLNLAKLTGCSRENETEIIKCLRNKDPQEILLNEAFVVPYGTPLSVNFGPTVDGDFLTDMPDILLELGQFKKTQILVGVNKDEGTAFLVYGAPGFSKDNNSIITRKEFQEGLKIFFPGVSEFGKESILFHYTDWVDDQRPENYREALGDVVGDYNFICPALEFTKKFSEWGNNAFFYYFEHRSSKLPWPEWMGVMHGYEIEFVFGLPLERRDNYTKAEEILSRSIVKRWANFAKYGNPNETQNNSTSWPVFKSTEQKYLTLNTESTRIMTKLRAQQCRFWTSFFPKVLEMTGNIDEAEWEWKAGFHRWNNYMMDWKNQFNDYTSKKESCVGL
Sequence of Microtubule-associated protein tau (P10636 whole entry): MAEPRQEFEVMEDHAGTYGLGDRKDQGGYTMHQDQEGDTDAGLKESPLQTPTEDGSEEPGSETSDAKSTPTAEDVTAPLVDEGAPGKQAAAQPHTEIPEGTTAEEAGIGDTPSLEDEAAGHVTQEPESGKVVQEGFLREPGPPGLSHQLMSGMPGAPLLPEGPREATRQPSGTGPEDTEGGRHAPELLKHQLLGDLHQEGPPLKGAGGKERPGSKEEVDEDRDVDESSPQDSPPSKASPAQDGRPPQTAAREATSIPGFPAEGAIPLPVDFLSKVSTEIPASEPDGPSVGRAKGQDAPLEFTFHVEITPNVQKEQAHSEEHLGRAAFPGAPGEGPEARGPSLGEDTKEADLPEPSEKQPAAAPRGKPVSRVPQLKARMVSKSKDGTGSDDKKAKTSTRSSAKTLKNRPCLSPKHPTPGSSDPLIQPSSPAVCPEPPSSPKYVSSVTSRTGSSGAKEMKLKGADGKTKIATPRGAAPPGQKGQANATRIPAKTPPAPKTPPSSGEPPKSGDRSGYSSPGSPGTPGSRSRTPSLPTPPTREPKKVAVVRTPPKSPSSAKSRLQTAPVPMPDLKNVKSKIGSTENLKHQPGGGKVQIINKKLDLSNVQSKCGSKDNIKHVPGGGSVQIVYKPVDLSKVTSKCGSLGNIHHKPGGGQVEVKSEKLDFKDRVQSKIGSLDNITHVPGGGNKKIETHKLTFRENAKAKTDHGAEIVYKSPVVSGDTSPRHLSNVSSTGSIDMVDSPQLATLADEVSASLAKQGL
Sequence of Acetylcholinesterase (Electrophorus electricus, UniProt O42275) (O42275 whole entry): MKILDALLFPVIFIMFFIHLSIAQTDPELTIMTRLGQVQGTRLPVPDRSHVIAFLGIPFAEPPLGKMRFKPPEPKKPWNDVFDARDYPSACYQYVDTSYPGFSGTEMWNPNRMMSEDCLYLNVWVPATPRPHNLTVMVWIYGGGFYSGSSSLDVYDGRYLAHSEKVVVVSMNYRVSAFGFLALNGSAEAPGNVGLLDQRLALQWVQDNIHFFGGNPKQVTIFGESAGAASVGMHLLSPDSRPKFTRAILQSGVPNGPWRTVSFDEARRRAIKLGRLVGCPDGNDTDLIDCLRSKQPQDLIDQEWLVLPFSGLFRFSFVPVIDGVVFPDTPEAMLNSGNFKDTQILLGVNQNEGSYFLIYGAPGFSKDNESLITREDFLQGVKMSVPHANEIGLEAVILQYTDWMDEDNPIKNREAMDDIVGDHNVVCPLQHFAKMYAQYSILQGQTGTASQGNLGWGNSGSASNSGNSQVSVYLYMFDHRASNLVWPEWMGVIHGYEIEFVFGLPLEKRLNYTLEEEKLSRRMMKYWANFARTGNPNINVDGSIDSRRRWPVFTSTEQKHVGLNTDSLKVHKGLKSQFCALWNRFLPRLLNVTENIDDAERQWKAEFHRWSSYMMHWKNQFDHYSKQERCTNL
Sequence of Acetylcholinesterase (Homo sapiens, UniProt P22303) (P22303 whole entry): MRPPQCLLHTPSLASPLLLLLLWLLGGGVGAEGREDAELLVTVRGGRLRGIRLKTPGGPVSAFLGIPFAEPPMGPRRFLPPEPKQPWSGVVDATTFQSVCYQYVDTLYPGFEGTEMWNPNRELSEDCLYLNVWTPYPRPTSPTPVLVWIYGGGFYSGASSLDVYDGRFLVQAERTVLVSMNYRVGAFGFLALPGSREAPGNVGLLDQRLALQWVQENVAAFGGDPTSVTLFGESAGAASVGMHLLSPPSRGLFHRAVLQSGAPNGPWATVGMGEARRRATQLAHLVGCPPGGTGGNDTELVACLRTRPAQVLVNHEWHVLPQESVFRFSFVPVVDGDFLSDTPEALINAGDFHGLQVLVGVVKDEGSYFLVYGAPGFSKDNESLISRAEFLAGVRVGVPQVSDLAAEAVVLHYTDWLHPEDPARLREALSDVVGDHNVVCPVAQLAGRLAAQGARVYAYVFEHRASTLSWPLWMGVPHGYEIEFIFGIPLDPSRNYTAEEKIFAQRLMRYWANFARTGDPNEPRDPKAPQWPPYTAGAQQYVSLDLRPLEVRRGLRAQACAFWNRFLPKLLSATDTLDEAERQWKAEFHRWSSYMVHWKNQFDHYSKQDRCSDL

COc1ccc2sc3c(C)ccc(NCCC4CCN(C)CC4)c3c(=O)c2c1
Activity [1]: 29.9% | Activity [2]: 92.4% | Activity [3]: 15.8% | IC50 [4]: 0.96 µM | Activity [5]: 1.6% | Activity [6]: 7.6% | Activity [7]: 28.5% | Activity [8]: 32.6% | Activity [9]: 88.5% | Activity [10]: 61.9% | Activity [11]: 17.4% | Activity [12]: 54.4% | Activity [13]: 84.1% | Activity [14]: 55.7% | Activity [15]: Active | Activity [16]: 52.6% | Activity [17]: 54.7% | Activity [18]: 16.7% | inhibition [19]: 16% | Activity [20]: 88.1% | Activity [21]: 23.8% | IC50 [22]: 4.4 µM | Activity [23]: 2.9% | Activity [24]: inactive | IC50 [25]: 1.8 µM | Activity [26]: 25.8% | IC50 [27]: 16.1 µM | Activity [28]: 85.7% | Activity [29]: 46.5% | Activity [30]: 86.1% | Activity [31]: 89.4% | Activity [32]: 81.5%
